ChEMBL document CHEMBL1687714, “Genetic analysis of fenhexamid-resistant field isolates of the phytopathogenic fungus Botrytis cinerea” (Antimicrob Agents Chemother, 2008)
≈ marks a conversion by molar mass, not a printed value. Calls of active or inactive are those of the source. The calls are words filed in the database; no cut-off is given here.

Tests used:
[1] = tested on: Botrytis cinerea; assay: Antifungal activity against highly fenhexamid-resistant Botrytis cinerea 05-221 assessed as inhibition of mycelium growth measured over 5 days; assay type: functional, organism-based; conditions: 05-221, 120 h
[2] = tested on: Botrytis cinerea; assay: Antifungal activity against fenhexamid-senistive Botrytis cinerea B05.10 assessed as inhibition of germ tube elongation after 24 hrs; assay type: functional, organism-based; conditions: B05.10, 24 h
[3] = tested on: Botrytis cinerea; assay: Antifungal activity against HydR3 deficient Botrytis cinerea 453 harboring TELerg N369D mutant at 2 ug/ml relative to wild-type; assay type: functional, organism-based
Summary of the method: (§1)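 In the dominance test, the recipient strains 453b and 286 were transformed with different erg27 alleles. Spores of the transformants were grown on YSS medium containing fenhexamid at different concentrations and 50 µg ml–1 hygromycin B. Parental strains were grown without hygromycin. Growth was scored after 7 days at 21°C.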

[4] = tested on: Botrytis cinerea; assay: Antifungal activity against highly fenhexamid-resistant Botrytis cinerea MK3-36 assessed as inhibition of germ tube elongation after 24 hrs; assay type: functional, organism-based; conditions: MK3-36, 24 h
[5] = tested on: Botrytis cinerea; assay: Antifungal activity against moderately to slightly fenhexamid-resistant Botrytis cinerea 453a assessed as inhibition of mycelium growth measured over 5 days; assay type: functional, organism-based; conditions: 120 h
[6] = tested on: Botrytis cinerea; assay: Antifungal activity against highly fenhexamid-resistant Botrytis cinerea 440a assessed as inhibition of mycelium growth measured over 5 days; assay type: functional, organism-based; conditions: 120 h
[7] = tested on: Botrytis cinerea; assay: Antifungal activity against highly fenhexamid-resistant Botrytis cinerea 506b assessed as inhibition of mycelium growth measured over 5 days; assay type: functional, organism-based; conditions: 120 h
[8] = tested on: Botrytis cinerea; assay: Antifungal activity against highly fenhexamid-resistant Botrytis cinerea 440a assessed as inhibition of germ tube elongation after 24 hrs; assay type: functional, organism-based
[9] = tested on: Botrytis cinerea; assay: Antifungal activity against moderately to slightly fenhexamid-resistant Botrytis cinerea 05-1.27 assessed as inhibition of germ tube elongation after 24 hrs; assay type: functional, organism-based; conditions: 05-1.27, 24 h
[10] = tested on: Botrytis cinerea; assay: Antifungal activity against highly fenhexamid-resistant Botrytis cinerea 05-PV Reims assessed as inhibition of mycelium growth measured over 5 days; assay type: functional, organism-based; conditions: 120 h
[11] = tested on: Botrytis cinerea; assay: Antifungal activity against highly fenhexamid-resistant Botrytis cinerea 264 assessed as inhibition of mycelium growth measured over 5 days; assay type: functional, organism-based; conditions: Botrytis cinerea, 264, 120 h
[12] = tested on: Botrytis cinerea; assay: Antifungal activity against Botrytis cinerea 286 harboring TELerg S336C mutant at 5 ug/ml relative to wild-type; assay type: functional, organism-based; summary of the method: as §1
[13] = tested on: Botrytis cinerea; assay: Antifungal activity against moderately to slightly fenhexamid-resistant Botrytis cinerea 454 assessed as inhibition of germ tube elongation after 24 hrs; assay type: functional, organism-based; conditions: Botrytis cinerea, 454, 24 h
[14] = tested on: Botrytis cinerea; assay: Antifungal activity against highly fenhexamid-resistant Botrytis cinerea 533 assessed as inhibition of mycelium growth measured over 5 days; assay type: functional, organism-based; conditions: Botrytis cinerea, 533, 120 h
[15] = tested on: Botrytis cinerea; assay: Antifungal activity against highly fenhexamid-resistant Botrytis cinerea 05-190 assessed as inhibition of germ tube elongation after 24 hrs; assay type: functional, organism-based; conditions: 05-190, 24 h
[16] = tested on: Botrytis cinerea; assay: Antifungal activity against moderately to slightly fenhexamid-resistant Botrytis cinerea 05-ABA assessed as inhibition of germ tube elongation after 24 hrs; assay type: functional, organism-based
[17] = tested on: Botrytis cinerea; assay: Antifungal activity against highly fenhexamid-resistant Botrytis cinerea 379b assessed as inhibition of germ tube elongation after 24 hrs; assay type: functional, organism-based
[18] = tested on: Botrytis cinerea; assay: Antifungal activity against HydR3 deficient Botrytis cinerea 453 harboring TELerg N369D mutant at 10 ug/ml relative to wild-type; assay type: functional, organism-based; summary of the method: as §1
[19] = tested on: Botrytis cinerea; assay: Antifungal activity against highly fenhexamid-resistant Botrytis cinerea 312 assessed as inhibition of mycelium growth measured over 5 days; assay type: functional, organism-based; conditions: Botrytis cinerea, 312, 120 h
[20] = tested on: Botrytis cinerea; assay: Antifungal activity against moderately to slightly fenhexamid-resistant Botrytis cinerea 286 assessed as inhibition of mycelium growth measured over 5 days; assay type: functional, organism-based; conditions: Botrytis cinerea, 286, 120 h
[21] = tested on: Botrytis cinerea; assay: Antifungal activity against highly fenhexamid-resistant Botrytis cinerea 223a assessed as inhibition of germ tube elongation after 24 hrs; assay type: functional, organism-based
[22] = tested on: Botrytis cinerea; assay: Antifungal activity against Botrytis cinerea B05.10 harboring TELerg F412S mutant assessed as appearance of mycelium growth up to 20 ug/ml; assay type: functional
Summary of the method: (§2)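 B05.10 transformants carrying the erg27 allele on the pFTELerg plasmid were grown on rich medium with hygromycin B until conidiation. Spores were spread on YSS (synthetic complete) medium with 50 µg ml–1 hygromycin B and fenhexamid at 1 to 20 µg ml–1. After 7 days at 21°C, spores developing mycelium were scored under the microscope.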

[23] = tested on: Botrytis cinerea; assay: Antifungal activity against HydR3 deficient Botrytis cinerea 453 harboring TELerg F412I mutant at 5 ug/ml relative to wild-type; assay type: functional, organism-based; summary of the method: as §1
[24] = tested on: Botrytis cinerea; assay: Antifungal activity against highly fenhexamid-resistant Botrytis cinerea 05-PV Reims assessed as inhibition of germ tube elongation after 24 hrs; assay type: functional, organism-based
[25] = tested on: Botrytis cinerea; assay: Antifungal activity against HydR3 deficient Botrytis cinerea 453 harboring TELerg F412I mutant at 2 ug/ml relative to wild-type; assay type: functional, organism-based; summary of the method: as §1
[26] = tested on: Botrytis cinerea; assay: Antifungal activity against fenhexamid-senistive Botrytis cinerea SAS405 assessed as inhibition of mycelium growth measured over 5 days; assay type: functional, organism-based; conditions: SAS405, 120 h
[27] = tested on: Botrytis cinerea; assay: Antifungal activity against Botrytis cinerea B05.10 harboring TELerg F412I mutant assessed as appearance of mycelium growth up to 20 ug/ml; assay type: functional; summary of the method: as §2
[28] = tested on: Botrytis cinerea; assay: Antifungal activity against highly fenhexamid-resistant Botrytis cinerea 118 assessed as inhibition of germ tube elongation after 24 hrs; assay type: functional, organism-based; conditions: Botrytis cinerea, 118, 24 h
[29] = tested on: Botrytis cinerea; assay: Antifungal activity against highly fenhexamid-resistant Botrytis cinerea 05-AVB assessed as inhibition of mycelium growth measured over 5 days; assay type: functional, organism-based; conditions: 120 h
[30] = tested on: Botrytis cinerea; assay: Antifungal activity against highly fenhexamid-resistant Botrytis cinerea 05-AVB assessed as inhibition of germ tube elongation after 24 hrs; assay type: functional, organism-based
[31] = tested on: Botrytis cinerea; assay: Antifungal activity against highly fenhexamid-resistant Botrytis cinerea 223b assessed as inhibition of germ tube elongation after 24 hrs; assay type: functional, organism-based
[32] = tested on: Botrytis cinerea; assay: Antifungal activity against moderately to slightly fenhexamid-resistant Botrytis cinerea 453b assessed as inhibition of mycelium growth measured over 5 days; assay type: functional, organism-based; conditions: 120 h
[33] = tested on: Botrytis cinerea; assay: Antifungal activity against highly fenhexamid-resistant Botrytis cinerea 179 assessed as inhibition of mycelium growth measured over 5 days; assay type: functional, organism-based; conditions: Botrytis cinerea, 179, 120 h
[34] = tested on: Botrytis cinerea; assay: Antifungal activity against moderately to slightly fenhexamid-resistant Botrytis cinerea 57 assessed as inhibition of mycelium growth measured over 5 days; assay type: functional, organism-based; conditions: Botrytis cinerea, 57, 120 h
[35] = tested on: Botrytis cinerea; assay: Antifungal activity against highly fenhexamid-resistant Botrytis cinerea 533 assessed as inhibition of germ tube elongation after 24 hrs; assay type: functional, organism-based; conditions: Botrytis cinerea, 533, 24 h
[36] = tested on: Botrytis cinerea; assay: Antifungal activity against moderately to slightly fenhexamid-resistant Botrytis cinerea 452 assessed as inhibition of germ tube elongation after 24 hrs; assay type: functional, organism-based; conditions: Botrytis cinerea, 452, 24 h
[37] = tested on: Botrytis cinerea; assay: Antifungal activity against moderately to slightly fenhexamid-resistant Botrytis cinerea 286 assessed as inhibition of germ tube elongation after 24 hrs; assay type: functional, organism-based; conditions: Botrytis cinerea, 286, 24 h
[38] = tested on: Botrytis cinerea; assay: Antifungal activity against HydR3 deficient Botrytis cinerea 453 harboring TELerg N369D mutant at 1 ug/ml relative to wild-type; assay type: functional, organism-based; summary of the method: as §1
[39] = tested on: Botrytis cinerea; assay: Antifungal activity against moderately to slightly fenhexamid-resistant Botrytis cinerea 365 assessed as inhibition of mycelium growth measured over 5 days; assay type: functional, organism-based; conditions: Botrytis cinerea, 365, 120 h
[40] = tested on: Botrytis cinerea; assay: Antifungal activity against HydR3 deficient Botrytis cinerea 453 harboring TELerg F412I mutant at 1 ug/ml relative to wild-type; assay type: functional, organism-based; summary of the method: as §1
[41] = tested on: Botrytis cinerea; assay: Antifungal activity against moderately to slightly fenhexamid-resistant Botrytis cinerea 365 assessed as inhibition of germ tube elongation after 24 hrs; assay type: functional, organism-based; conditions: Botrytis cinerea, 365, 24 h

With `CC1(C(=O)Nc2ccc(O)c(Cl)c2Cl)CCCCC1` [FENHEXAMID] the EC50 [1] was 7 µg/mL (≈ 23.2 µM), the EC50 [2] was less than 0.1 µg/mL and the Activity [3] was “inactive”. For the same molecule, the EC50 [4] was greater than 5 µg/mL, the EC50 [5] was 2 µg/mL (≈ 6.62 µM) and the EC50 [6] was greater than 10 µg/mL. For the same molecule, the EC50 [7] was greater than 10 µg/mL, the EC50 [8] was greater than 10 µg/mL and the EC50 [9] was 2.5 µg/mL (≈ 8.27 µM). For the same molecule, the EC50 [10] was greater than 10 µg/mL, the EC50 [11] was greater than 10 µg/mL and the Activity [12] was “inactive”. It also gave an EC50 [13] of 0.5 µg/mL (≈ 1.65 µM), an EC50 [14] of 10 µg/mL (≈ 33.1 µM) and an EC50 [15] greater than 10 µg/mL. For the same molecule, the EC50 [16] was 0.8 µg/mL (≈ 2.65 µM), the EC50 [17] was greater than 10 µg/mL and the Activity [18] was “inactive”. The EC50 [19] was greater than 10 µg/mL, the EC50 [20] was 1.5 µg/mL (≈ 4.96 µM) and the EC50 [21] was greater than 10 µg/mL. The Activity [22] was 10%, the Activity [23] was “inactive” and the EC50 [24] was greater than 10 µg/mL. The Activity [25] was “inactive”, the EC50 [26] was less than 0.1 µg/mL and the Activity [27] was 10%. The EC50 [28] was greater than 10 µg/mL, the EC50 [29] was 5 µg/mL (≈ 16.5 µM) and the EC50 [30] was greater than 10 µg/mL. The EC50 [31] was greater than 10 µg/mL, the EC50 [32] was 1.5 µg/mL (≈ 4.96 µM) and the EC50 [33] was greater than 10 µg/mL. It also gave an EC50 [34] of less than 0.3 µg/mL, an EC50 [35] greater than 10 µg/mL and an EC50 [36] of 2.5 µg/mL (≈ 8.27 µM). The EC50 [37] was 4 µg/mL (≈ 13.2 µM), the Activity [38] was “inactive” and the EC50 [39] was 0.3 µg/mL (≈ 0.993 µM). For the same molecule, the Activity [40] was “inactive” and the EC50 [41] was 2 µg/mL (≈ 6.62 µM).
